Assay results published in ChEMBL document CHEMBL4390700, “Design, synthesis and antitumour and anti-angiogenesis evaluation of 22 moscatilin derivatives” (Bioorg Med Chem, 2019).
pIC50: −log10 of the molar value. Calls of active or inactive are those of the source. No cut-off for these calls is given here.

Experiments:
MDA-MB-231 = assay: Antiproliferative activity against human MDA-MB-231 cells incubated for 72 hrs by MTT assay; type: functional, cell-based; conditions: MDA-MB-231, 72 h
Procedure, shortened: (§1)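 5×10³ cells per well preincubated 12 h at 37 °C, 5% CO₂. Medium replaced with fresh medium containing compound at various concentrations, DMSO ≤0.1%, for 72 h at 37 °C. MTT 0.5 mg/mL final added for 2 h; formazan dissolved in DMSO, A570 read; viability expressed relative to untreated cells.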

HCT-116 [1] = assay: Antiproliferative activity against human HCT116 cells incubated for 72 hrs by MTT assay; type: functional, cell-based; conditions: HCT-116, 72 h; procedure, shortened: as §1
Danio rerio = organism: Danio rerio; assay: Anti-angiogenic activity in zebrafish-guided angiogenesis model assessed as reduction in inter-segmental blood vessels measured at 72 hpf by fluorescence microscopy; type: functional
Procedure, shortened: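 Tg(fli-1:EGFP) zebrafish embryos, dechorionated at 24 hpf, 20 per group, kept in embryo water containing compound at 28.5 °C for a further 48 h. All compounds screened first at 50 μM; active ones titrated for minimum effective dose. At 72 hpf embryos anesthetized in 0.016% tricaine and intersegmental vessels imaged by fluorescence microscopy. SU5416 positive control.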

HepG2 = assay: Antiproliferative activity against human HepG2 cells incubated for 72 hrs by MTT assay; type: functional, cell-based; conditions: HepG2, 72 h; procedure, shortened: as §1
MKN-45 = assay: Antiproliferative activity against human MKN45 cells incubated for 72 hrs by MTT assay; type: functional, cell-based; conditions: MKN-45, 72 h; procedure, shortened: as §1
A549 = assay: Antiproliferative activity against human A549 cells incubated for 72 hrs by MTT assay; type: functional, cell-based; conditions: A549, 72 h; procedure, shortened: as §1
HCT-116 [2] = assay: Induction of morphological changes in human HCT116 cells assessed as induction of slow growth at 1 to 10 uM incubated for 48 hrs by Hoechst 33342 staining based fluorescence microscopy; type: functional, cell-based
HCT-116 [3] = assay: Induction of apoptosis in human HCT116 cells assessed as early apoptotic cells level at 5 uM incubated for 48 hrs by Annexin V-FITC and propidium iodide staining based flow cytometry; type: functional
Procedure, shortened: (§2)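 2×10⁵ cells per well, adhered overnight, then exposed 48 h to compound at 1, 5 or 10 μM. Annexin V-FITC/PI double staining, read by flow cytometry. Annexin V+/PI− counted as early apoptotic, Annexin V+/PI+ as late. Gambogic acid 1 μM comparator.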

HCT-116 [4] = assay: Induction of apoptosis in human HCT116 cells assessed as induction of chromatin congregation at 1 to 10 uM incubated for 48 hrs by DAPI staining based fluorescence microscopy; type: functional, cell-based; conditions: in the assay text read “Hoechst 33342” for “DAPI”
Procedure, shortened: (§3)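 After 48 h exposure to 1, 5 or 10 μM, nuclei stained with DAPI (methods name Hoechst 33342). Chromatin condensation and nuclear pyknosis scored by fluorescence microscopy at 400× against untreated cells.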

HCT-116 [5] = assay: Induction of cell cycle arrest in human HCT116 cells assessed reduction in accumulation at G1 phase at 5 to 10 uM incubated for 48 hrs by propidium iodide staining based flow cytometry; type: functional
Procedure, shortened: (§4)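 2×10⁵ cells per well, adhered overnight, then treated 48 h at 5 or 10 μM. Cells fixed in cold 70% ethanol overnight, RNase A treated 30 min at 37 °C, PI stained 15 min at 4 °C. DNA content measured by flow cytometry; phase distribution compared with untreated control.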

HCT-116 [6] = assay: Induction of apoptosis in human HCT116 cells assessed as late apoptotic cells level at 10 uM incubated for 48 hrs by Annexin V-FITC and propidium iodide staining based flow cytometry; type: functional; procedure, shortened: as §2
HCT-116 [7] = assay: Induction of cell cycle arrest in human HCT116 cells assessed accumulation at G2/M phase at 10 uM incubated for 48 hrs by propidium iodide staining based flow cytometry (reference value: 11.88%); type: functional; procedure, shortened: as §4
HCT-116 [8] = assay: Induction of apoptosis in human HCT116 cells assessed as induction of […] pyknosis at 1 to 10 uM incubated for 48 hrs by DAPI staining based fluorescence microscopy; type: functional, cell-based; conditions: in the assay text read “Hoechst 33342” for “DAPI”; procedure, shortened: as §3
HCT-116 [9] = assay: Induction of cell cycle arrest in human HCT116 cells assessed accumulation at G2/M phase at 5 uM incubated for 48 hrs by propidium iodide staining based flow cytometry (reference value: 11.88%); type: functional; procedure, shortened: as §4
HCT-116 [10] = assay: Induction of morphological changes in human HCT116 cells assessed as induction of tensile deformation at 1 to 10 uM incubated for 48 hrs by Hoechst 33342 staining based fluorescence microscopy; type: functional, cell-based
HCT-116 [11] = assay: Induction of apoptosis in human HCT116 cells assessed as late apoptotic cells level at 5 uM incubated for 48 hrs by Annexin V-FITC and propidium iodide staining based flow cytometry; type: functional; procedure, shortened: as §2
HCT-116 [12] = assay: Induction of apoptosis in human HCT116 cells assessed as early apoptotic cells level at 10 uM incubated for 48 hrs by Annexin V-FITC and propidium iodide staining based flow cytometry; type: functional; procedure, shortened: as §2
[13] = Cytotoxicity against human NCM460 cells assessed as cell viability at 50 uM incubated for 72 hrs by MTT assay; type: cell-based; conditions: read-out: Activity
Procedure, shortened: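 NCM460 colon cells exposed to compound at 0.1, 1, 2, 5, 10, 20, 30, 40 and 50 μM; viability expressed as percent. Media carried penicillin G, streptomycin and 10% FBS; culture at 37 °C, 5% CO₂.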

HCT-116 [14] = assay: Reduction in alpha-tubulin protein expression in human HCT116 cells at 1 to 10 uM incubated for 48 hrs by Western blot analysis; type: functional, cell-based
Procedure, shortened: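 After 48 h treatment, cells lysed in buffer of 100 mM Tris-Cl pH 6.8, 4% SDS, 20% glycerol, 200 mM β-mercaptoethanol, 1 mM PMSF, aprotinin. Lysates spun 12000g for 30 min at 4 °C and protein quantified by BCA. Proteins run on 10% SDS-PAGE, semi-dry transferred to PVDF, probed overnight at 4 °C with anti-α-tubulin 1:1000 and GAPDH 1:1000 loading control, then HRP secondary. ECL detection with densitometry.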

HCT-116 [15] = assay: Induction of morphological changes in human HCT116 cells assessed as induction of cell distortion at 1 to 10 uM incubated for 48 hrs by Hoechst 33342 staining based fluorescence microscopy; type: functional
HCT-116 [16] = assay: Induction of apoptosis in human HCT116 cells assessed as late apoptotic cells level at 1 uM incubated for 48 hrs by Annexin V-FITC and propidium iodide staining based flow cytometry; type: functional
Procedure, shortened: (§5)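 HCT116 seeded 2 × 10⁵ cells/well, adhered overnight, then exposed to compound for 48 h. Annexin V-FITC/PI double staining, read by flow cytometry. Early apoptotic cells counted as Annexin V+/PI− (lower right quadrant), late apoptotic as Annexin V+/PI+ (upper right). Culture at 37 °C, 5% CO₂, medium with 10% FBS and penicillin/streptomycin, DMSO ≤0.1%.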

HCT-116 [17] = assay: Induction of cell cycle arrest in human HCT116 cells assessed reduction in accumulation at S phase at 5 to 10 uM incubated for 48 hrs by propidium iodide staining based flow cytometry; type: functional; procedure, shortened: as §4
HCT-116 [18] = assay: Induction of apoptosis in human HCT116 cells assessed as early apoptotic cells level at 1 uM incubated for 48 hrs by Annexin V-FITC and propidium iodide staining based flow cytometry; type: functional; procedure, shortened: as §5

pIC50 (MDA-MB-231)	pIC50 (HCT-116 [1])	pIC50 (HepG2)	pIC50 (MKN-45)	pIC50 (A549)	SMILES	MED (Danio rerio) [µM]	further results
5.04	6.06	5.99	< 4.60	< 4.60	COc1cc(CCc2ccccc2F)cc(OC)c1O	10 to 15	
< 4.60	5.21	5.31	5.69	< 4.60	COc1ccc(CCc2ccccc2Cl)cc1OC	20 to 25	
< 4.60	5.12	4.91	5.53	5.65	COc1cc(CCc2cccc(F)c2)cc(OC)c1O	15 to 20	
5.09	5.50	4.96	4.81	5.04	COc1cc(CCc2ccc([N+](=O)[O-])cc2)cc(OC)c1O		
< 4.60	5.51	5.32	6.18	< 4.60	COc1cc(CCc2ccccn2)cc(OC)c1O	25 to 50	
4.68	6.60	5.66	4.61	5.67	COc1cc(CCc2ccccc2Cl)cc(OC)c1O	0.62 to 1.25	Activity (HCT-116 [2]): Dose-dependent effect; Activity (HCT-116 [3]): 34.5%; Activity (HCT-116 [4]): Active; Activity (HCT-116 [5]): Active; Activity (HCT-116 [6]): 37.2%; Activity (HCT-116 [7]): 82.47%; Activity (HCT-116 [8]): Active; Activity (HCT-116 [9]): 85.22%; Activity (HCT-116 [10]): Dose-dependent effect; Activity (HCT-116 [11]): 22.4%; Activity (HCT-116 [12]): 36.9%; viability at 72 h, 50 µM [13]: 84.4%; Activity (HCT-116 [14]): Active; Activity (HCT-116 [15]): Dose-dependent effect; Activity (HCT-116 [16]): 18.1%; Activity (HCT-116 [17]): Active; Activity (HCT-116 [18]): 24.8%
					Cc1cc(C)c(/C=C2\C(=O)Nc3ccccc32)[nH]1 [SEMAXANIB]	1.25 to 2.5	
6.04	5.10	< 4.60	5.40	< 4.60	COc1ccc(CCc2ccc(F)cc2)cc1OC	>50	
< 4.60	4.80	5.07	5.83	< 4.60	COc1cc(CCc2ccc(Br)cc2)cc(OC)c1O	2.5 to 5	
< 4.60	5.92	5.26	4.97	5.38	COc1cc(CCc2ccc(F)cc2)cc(OC)c1O	>50	
4.98	6.03	4.86	4.96	< 4.60	COc1ccc(CCc2ccccn2)cc1OC	>50	
5.79	5.57	5.64	5.69	5.44	COc1cc(CCc2ccc(OC)c(OC)c2)ccc1O	>50	
< 4.60	5.59	5.68	4.66	< 4.60	COc1ccc(CCc2ccccc2)cc1OC	>50	
< 4.60	5.22	5.80	4.86	< 4.60	COc1ccc(CCc2ccc([N+](=O)[O-])cc2)cc1OC	>50	
5.90	6.28	6.13	5.82	< 4.60	COc1ccc(CCc2ccc(Cl)cc2)cc1OC	>50	
7.09	5.28	5.39	< 4.60	5.32	COc1ccc(CCc2ccc(OC)c(OC)c2)cc1O	40 to 50	
< 4.60	5.53	5.17	5.35	5.42	COc1cc(CCc2ccc(Cl)cc2Cl)cc(OC)c1O	5 to 10	
< 4.60	4.84	5.61	5.61	5.76	COc1ccccc1CCc1cc(OC)c(O)c(OC)c1	1.25 to 2.5	
5.16	5.06	5.32	7.96	5.40	COc1cc(CCc2cccc(Cl)c2Cl)cc(OC)c1O	5 to 10	
5.20	5.43	5.66	5.42	< 4.60	COc1cc(CCc2ccncc2)cc(OC)c1O	>50	
< 4.60	6.28	5.11	5.98	4.96	COc1cc(CCc2ccccc2)cc(OC)c1O	20 to 25	
< 4.60	6.48	5.06	6.13	4.64	COc1cc(CCc2ccc(Cl)cc2)cc(OC)c1O	>50	
7.09	5.64	5.42	5.45	5.68	COc1cc(CCc2cc(OC)c(O)c(OC)c2)ccc1O [MOSCATILIN]	2.5 to 5	
5.60	5.73	4.79	4.69	4.87	COc1cc(CCc2ccc(Cl)c(Cl)c2)cc(OC)c1O	20 to 25	

SMILES	pIC50 (MDA-MB-231)	pIC50 (HCT-116 [1])	pIC50 (HepG2)	pIC50 (MKN-45)	pIC50 (A549)	MED (Danio rerio) [µM]	further results
CC(C)=CCC[C@]1(C)C=Cc2c(O)c3c(c(CC=C(C)C)c2O1)O[C@]12C(=C[C@@H]4C[C@H]1C(C)(C)O[C@@]2(C/C=C(/C)C(=O)O)C4=O)C3=O [GAMBOGIC ACID]	5.88	5.51	5.63	5.37	5.83		Activity (HCT-116 [16]): 31.8%; Activity (HCT-116 [18]): 33%
